Experimental data published in ChEMBL document CHEMBL1275263, “Synthesis and evaluation of stilbene derivatives as a potential imaging agent of amyloid plaques” (Bioorg Med Chem, 2010).

Assays:
[1] = Binding affinity to amyloid beta (1 to 40)
In short: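 Aβ40 peptide in PBS (pH 7.4), brought to 200 final and shaken gently at 37 °C for 48 h to form fibrils, which were confirmed by ThT assay. Dye fluorescence was measured with the fibrils in PBS, with excitation and emission maxima determined by spectral scans. KD came from nonlinear regression fitting a one-site binding model, from 5 replicate experiments (N = 5).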

[2] = Binding to amyloid beta (1 to 40) fibrils assessed as fold increase in compound fluorescence at 30 uM by fluorescence assay relative to control

Compound	Kd [1] [nM]	Ratio [2]
CN(CCO)c1ccc(/C=C/c2cccc(Br)c2)cc1	2890	8.91
CN(CCO)c1ccc(/C=C/c2ccc(Br)cc2)cc1	1840	15.7
Cc1ccc2c(c1)sc(-c1ccc(N(C)C)cc1)[n+]2C [THIOFLAVIN T]	2300	
CNc1ccc(-c2nc3ccccc3s2)cc1	300	
CNc1ccc(/C=C/c2ccc(Br)cc2)cc1	1130	25.8
CNc1ccc(/C=C/c2cccc(OC)c2)cc1	17900	9.3
